Screening results (PubChem BioAssay)
Calb biofilm kill: mixture kills Candida albicans biofilm cells | C. albicans biofilm persisters + clotrimazole, fluorescence viability; primary screen in compound mixtures of four per well | AID 1242 | actives 0.02% (n = 120,000) | inhibition, % at 7.6 µM;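 active = inhibition above 30.3% in the primary screen of four-compound pools, then above 30% when the compound was retested; inconclusive = passed the primary limit but could not be retested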;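 note: compounds exposed to preformed 24 h biofilms for 48 h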
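Assay system: C. albicans biofilms / Medium: RPMI/MOPS medium, pH 7.0 / Schedule: biofilm formation 24 h, compound exposure 48 h, 37 °C / Measured by: Alamar Blue fluorescence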
RGS8-Gao: regulators of human RGS8-Galphao interaction. actives 0.34% (n = 220,000). response (percent of control binding), % at 10 µM. multiplexed bead flow cytometry, RGS8-Galphao binding; actives lie on both sides. P09471; in the data active = response below about 60% or above about 140%; inactive = in between;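 note: Galphao activated as the GDP aluminium fluoride complex binding bead-coupled RGS8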
Target sequence (P09471 whole entry, looked up): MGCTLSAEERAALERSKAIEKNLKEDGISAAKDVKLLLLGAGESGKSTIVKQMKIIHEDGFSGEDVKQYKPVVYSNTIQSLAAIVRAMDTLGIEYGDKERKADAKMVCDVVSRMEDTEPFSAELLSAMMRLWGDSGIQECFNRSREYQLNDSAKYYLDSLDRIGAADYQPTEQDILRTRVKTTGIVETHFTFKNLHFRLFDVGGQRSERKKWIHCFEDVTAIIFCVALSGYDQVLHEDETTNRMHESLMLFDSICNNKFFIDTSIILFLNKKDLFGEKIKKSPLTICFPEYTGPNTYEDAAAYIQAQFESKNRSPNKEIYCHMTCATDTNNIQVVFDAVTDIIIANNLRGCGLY
RGS16-Gao HTS: regulators of human RGS16-Galphao interaction; O15492+P09471; bead-based flow cytometry RGS16-Galphao binding, fluorescence; actives lie on both sides; binding response (% of control), % at 10 µM; actives 0.38% (n = 220,000);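 note: Galphao activated by GDP with aluminum fluoride before binding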
Target sequence (O15492 whole entry, looked up): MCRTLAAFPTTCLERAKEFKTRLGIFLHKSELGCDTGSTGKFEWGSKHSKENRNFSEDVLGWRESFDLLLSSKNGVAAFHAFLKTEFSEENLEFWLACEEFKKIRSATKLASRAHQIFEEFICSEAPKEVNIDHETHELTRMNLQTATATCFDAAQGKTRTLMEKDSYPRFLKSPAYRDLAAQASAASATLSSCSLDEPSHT
Target sequence (P09471 whole entry, looked up): as the sequence (P09471 whole entry, looked up) above
RGS7-Gao reg: human RGS7-Galphao interaction regulation. P09471. binding response (% of control), % at 10 µM. actives 0.35% (n = 220,000). Multiplexed bead flow cytometry, RGS7-Galphao binding; actives lie on both sides; in the data active = binding response below about 49% or above about 150%; inconclusive = no clear call, values can overlap the other calls; inactive = in between;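 note: fluorescent Galphao held in activated GDP-AlF4 state binding bead-coupled RGS7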
RGS4-Gao reg: human RGS4-Galphao interaction regulation; P09471; Multiplexed bead flow cytometry, RGS4-Galphao binding; actives lie on both sides; binding response (% of control), % at 10 µM; actives 0.33% (n = 220,000); in the data active = binding response below about 49% or above about 150%; inactive = in between;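 note: fluorescent Galphao activated with aluminum fluoride binding bead-coupled RGS4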
RGS4-Gao HTS: RGS4-Galphao interaction regulator (human) | shares compounds with RGS16-Gao HTS | actives 99% (n = 1,600) | RGS4–Galpha-o binding response, % at 10 µM | multiplexed bead flow cytometry, RGS–Galpha-o binding;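 note: fluorescently labeled Galpha-o bound to GDP with aluminium fluoride binding biotinylated RGS beads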
Biotin-avidin: interferes with biotinylated probe binding to avidin beads; AID 1783; 1,700 tested, under 10 active; shares compounds with RGS16-Gao HTS; inhibition, % at 10 µM; streptavidin beads, fluorescein-biotin binding, flow cytometry;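 active = inhibition above 50%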;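 note: median green fluorescence of gated singlet beads compared with DMSO control wells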
RGS8-Gao single: confirmation of regulators of human RGS8-Galphao interaction | shares compounds with RGS16-Gao HTS | bead-based flow cytometry RGS8-Galphao binding, fluorescence; actives lie on both sides | binding response (% of control), % at 10 µM | actives 3% (n = 1,700) | AID 1836; in the data active = binding response below about 72% or above about 130%; inactive = in between;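 note: Galphao activated as GDP AlF4 complex before binding bead RGS8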
RGS7-Gao single: RGS7-Galphao interaction regulation, single point confirmation. bead-based flow cytometry RGS7-Galphao binding; actives lie on both sides. response (percent of control binding), % at 10 µM. AID 1837. actives 7.8% (n = 1,700). shares compounds with RGS16-Gao HTS; in the data active = response below about 75% or above about 130%; inactive = in between;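 note: fluorescent Galphao activated with GDP and aluminum fluoride binding bead-coupled RGS7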
RGS16-Gao single: RGS16-Galphao interaction regulation, single point confirmation; shares compounds with RGS16-Gao HTS; actives 4% (n = 1,700); bead-based flow cytometry, RGS16-Galphao binding; actives lie on both sides; response (% of control binding), % at 10 µM; in the data active = response below about 74% or above about 130%; inactive = in between;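 note: Galphao activated as the GDP aluminium fluoride complex binding bead-coupled RGS16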
RGS4-Gao confirm: RGS4-Galphao interaction regulation, single point confirmation; binding response (% of control), % at 10 µM; AID 1840; RGS4-Galphao binding, multiplexed bead flow cytometry; actives lie on both sides; shares compounds with RGS16-Gao HTS; actives 4% (n = 1,700); in the data active = binding response below about 74% or above about 130%; inactive = in between
RGS19-Gao conf: RGS19-Galphao interaction regulation, single point confirmation. response (percent of control binding), % at 10 µM. bead-based flow cytometry RGS19-Galphao binding; actives lie on both sides. actives 5% (n = 1,700). shares compounds with RGS16-Gao HTS. AID 1841; in the data active = response below about 50% or above about 160%; inactive = in between
Of the large screens only hits and unclear results are named; the others gave an inactive call (follow-up assays come after a bar, where shown); [ ] = dose if it differs, or a comment. This is a sample that favours compounds with a hit; in the whole collection about 0.74% have one here. Unless noted, the rule behind the calls is not given here.

COc1ccccc1OCCCCOc1ccccc1C(C)=O	RGS8-Gao 15, RGS16-Gao HTS 6.0, RGS7-Gao reg 7.4, RGS4-Gao reg 18 | Biotin-avidin inactive | RGS8-Gao single inactive | RGS7-Gao single inactive | RGS16-Gao single inactive | RGS4-Gao confirm inactive | RGS19-Gao conf inactive
Cc1cc(-c2ccc3ccccc3c2)n2ncnc2n1	none
COc1cccc(-n2c(C)nc3cc(C(=O)O)ccc32)c1	RGS7-Gao reg 159.7[activator], RGS4-Gao reg 157.9[activator] (no result: Calb biofilm kill, RGS16-Gao HTS) | Biotin-avidin inactive | RGS8-Gao single inactive | RGS7-Gao single inactive | RGS16-Gao single inactive | RGS4-Gao confirm inactive | RGS19-Gao conf inactive
COc1c(O)cc2oc(-c3ccc(O)cc3)cc(=O)c2c1O	RGS7-Gao reg inconclusive
O=C(NCCCN1CCOCC1)c1sc2cc([N+](=O)[O-])ccc2c1Cl	RGS16-Gao HTS 25, RGS7-Gao reg inconclusive | RGS4-Gao HTS 100 | Biotin-avidin inactive | RGS8-Gao single 65 | RGS7-Gao single inactive | RGS16-Gao single 13 | RGS4-Gao confirm inactive | RGS19-Gao conf 30
CC1(C)CCC(C)(C)NC(=S)N1	RGS16-Gao HTS 15 | RGS4-Gao HTS 99 | Biotin-avidin inactive | RGS8-Gao single inactive | RGS7-Gao single 71 | RGS16-Gao single inactive | RGS4-Gao confirm inactive | RGS19-Gao conf inactive
COc1ccc(C(C(=O)NCCC(C)C)N(CCN2CCOCC2)C(=O)Cn2nnc3ccccc32)c(OC)c1 (stereo unspecified)	none
O=C(CNCCN1CCOCC1)Nc1ccccc1Sc1ccccc1	RGS16-Gao HTS 227.3[activator] | RGS4-Gao HTS 109.9 | Biotin-avidin inactive | RGS8-Gao single inactive | RGS7-Gao single inactive | RGS16-Gao single inactive | RGS4-Gao confirm inactive | RGS19-Gao conf inactive
COc1ccc(-c2cc(C(F)(F)F)nc(SCC(=O)N(C)Cc3cn(C)nc3C)n2)cc1OC	RGS16-Gao HTS 0.0 | RGS4-Gao HTS 78 | Biotin-avidin inactive | RGS8-Gao single inactive | RGS7-Gao single inactive | RGS16-Gao single inactive | RGS4-Gao confirm inactive | RGS19-Gao conf inactive
O=C(NCCc1ccccc1)c1ccco1	none
Cn1c(SCC(=O)Nc2ccccc2)nnc1-c1ccc2nonc2c1	RGS7-Gao reg inconclusive
CN(C(=O)c1cccc(C#N)c1)c1nnc(-c2cnccn2)s1	none (no result: Calb biofilm kill)
N#CCC(=N)N1CCN(c2ccc(F)cc2)CC1	none
O=C(OCc1cccc2ccccc12)c1ccc2c(=O)[nH]c(CN3CCOCC3)nc2c1	RGS8-Gao -2.4, RGS16-Gao HTS -114, RGS7-Gao reg -54, RGS4-Gao reg -138 (no result: Calb biofilm kill) | Biotin-avidin inactive | RGS8-Gao single inactive | RGS7-Gao single inactive | RGS16-Gao single inactive | RGS4-Gao confirm inactive | RGS19-Gao conf inactive
O=C1c2ccccc2C(=O)N1CCc1ccccn1	RGS8-Gao 152.9[activator] (no result: Calb biofilm kill) | RGS4-Gao HTS 127.3 | Biotin-avidin inactive | RGS8-Gao single inactive | RGS7-Gao single inactive | RGS16-Gao single inactive | RGS4-Gao confirm inactive | RGS19-Gao conf inactive
O=c1c2ccccc2sn1-c1cc(S(=O)(=O)N2CCOCC2)ccc1N1CCOCC1	RGS8-Gao 47.8, RGS16-Gao HTS 0.6 (no result: Calb biofilm kill) | RGS4-Gao HTS 98.8
O=c1c2ccccc2sn1-c1cc(S(=O)(=O)N2CCOCC2)ccc1N1CCCC1	RGS8-Gao 40.9, RGS16-Gao HTS -21.1 (no result: Calb biofilm kill) | RGS4-Gao HTS 85.8 | Biotin-avidin inactive | RGS8-Gao single 37.6 | RGS7-Gao single inactive | RGS16-Gao single 10.5 | RGS4-Gao confirm inactive | RGS19-Gao conf 4.4
Cc1cccc(-c2ncc(CN3CCCC(CO)(Cc4ccccc4C)C3)cn2)c1 (stereo unspecified)	none
Cc1ccc(CN(Cc2ccccc2)C(=S)NCC(=O)NCc2cccnc2)o1	none
Oc1[nH]c2ccccc2c1N=Nc1ccccc1	RGS7-Gao reg inconclusive
CCCCN=C1CC(C)(C)CC(=O)/C1=C(/O)CCC	RGS7-Gao reg inconclusive
CCC(OC(=O)C1=Cc2ccccc2OC1)C(=O)NC1CCCC1 (stereo unspecified)	none (no result: Calb biofilm kill, RGS8-Gao, RGS16-Gao HTS, RGS7-Gao reg, RGS4-Gao reg) | Biotin-avidin inactive | RGS8-Gao single inactive | RGS7-Gao single inactive | RGS16-Gao single inactive | RGS4-Gao confirm inactive | RGS19-Gao conf inactive
O=C(NNc1ncnc2ccccc12)c1cccc(Cl)c1	RGS7-Gao reg inconclusive
CC(=O)c1ccc(NC(=O)C(C)OC(=O)c2ccc3c(c2)nc(C)n3-c2ccccc2)cc1 (stereo unspecified)	RGS16-Gao HTS 218.8[activator] | RGS4-Gao HTS 111.6 | Biotin-avidin inactive | RGS8-Gao single inactive | RGS7-Gao single inactive | RGS16-Gao single inactive | RGS4-Gao confirm inactive | RGS19-Gao conf inactive
CN(C)CCCNC(=O)/C(=C\C=C\c1ccccc1)NC(=O)c1ccc([N+](=O)[O-])cc1	RGS7-Gao reg inconclusive
Cc1cccc(C)c1-n1cccc1/C=C1/C(=N)N2C(=NC1=O)SN=C2S(C)(=O)=O	none
Cc1ccc(/C=N/NC(=O)c2ccc3nc[nH]c3c2)o1	RGS7-Gao reg inconclusive, RGS4-Gao reg 156[activator] | Biotin-avidin inactive | RGS8-Gao single inactive | RGS7-Gao single inactive | RGS16-Gao single inactive | RGS4-Gao confirm inactive | RGS19-Gao conf inactive
O=C(O)c1cc(S(=O)(=O)N2CCOCC2)ccc1N1CCOCC1	none (no result: Calb biofilm kill)
CN(Cc1ccc(F)cc1)C(=O)c1ccc2c(c1)NC(=O)CS2	RGS7-Gao reg 170.6[activator] | RGS4-Gao HTS 116.3 | Biotin-avidin inactive | RGS8-Gao single inactive | RGS7-Gao single inactive | RGS16-Gao single inactive | RGS4-Gao confirm inactive | RGS19-Gao conf inactive
CCn1cc(C(=O)N2CCN(c3ccccc3F)CC2)c(=O)c2ccc(C)nc21	none
